Legend:
Rattus norvegicus [1] = test: Biodistribution in Sprague-Dawley rat fat tissue at 1.48 to 2.22 MBq, iv measured at 30 mins by gamma counting analysis; format: ADME, organism-based, Adipose tissue; conditions: in vivo, 0.5 h
Procedure, shortened: (§1)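 Male Sprague-Dawley rats (250 - 400 g), tail-vein injection of 1.48 - 2.22 MBq radiotracer under 2.5% isoflurane in oxygen; n=4 per time point, euthanized at 5, 30 and 60 min p.i. Brain regions obtained by gross dissection; peripheral tissues collected. Samples weighed, gamma-counted against a diluted-injectate standard; %ID/g calculated.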

Striatum = test: Biodistribution in Sprague-Dawley rat striatum at 1.48 to 2.22 MBq, iv measured at 30 mins by gamma counting analysis; format: ADME, organism-based; conditions: in vivo, 0.5 h; procedure, shortened: as §1
Brain [2] = test: Biodistribution in Sprague-Dawley rat brain at 1.48 to 2.22 MBq, iv measured at 60 mins by gamma counting analysis; format: ADME, organism-based; conditions: in vivo, 1 h; procedure, shortened: as §1
Nucleic Acid [3] = test: Ratio of drug level in striatum to hippocampus in cynomolgus monkey at 185 to 259 MBq, iv measured at 70 mins by micro PET image analysis; format: ADME, organism-based, Macaca fascicularis; conditions: in vivo
Procedure, shortened: (§2)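 Adult male cynomolgus macaques (~4–6 kg), three independent PET studies per tracer on a microPET Focus 220. Animals fasted 12 h and anesthetized with ketamine (10 mg/kg) plus glycopyrrolate (0.13 mg/kg) i.m. A 10 min positioning transmission scan and a 45 min attenuation transmission scan were run, then a 3 h dynamic emission scan after venous tracer injection. Regional TACs came from ROIs, expressed as SUV (body weight, injected dose).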

Brain [4] = test: Biodistribution in Sprague-Dawley rat brain at 1.48 to 2.22 MBq, iv measured at 30 mins by gamma counting analysis; format: ADME, organism-based; conditions: in vivo, 0.5 h; procedure, shortened: as §1
Rattus norvegicus [5] = test: Biodistribution in Sprague-Dawley rat fat tissue at 1.48 to 2.22 MBq, iv measured at 5 mins by gamma counting analysis; format: ADME, organism-based, Adipose tissue; conditions: in vivo; procedure, shortened: as §1
Nucleic Acid [6] = test: Ratio of drug level in striatum to occipital in cynomolgus monkey at 185 to 259 MBq, iv measured at 40 mins by micro PET image analysis; format: ADME, organism-based, Macaca fascicularis; conditions: in vivo; procedure, shortened: as §2
Nucleic Acid [7] = test: Ratio of drug level in striatum to midbrain region in cynomolgus monkey at 185 to 259 MBq, iv measured at 70 mins by micro PET image analysis; format: ADME, organism-based, Macaca fascicularis, Brain; conditions: in vivo; procedure, shortened: as §2
Kidney [8] = test: Biodistribution in Sprague-Dawley rat kidney at 1.48 to 2.22 MBq, iv measured at 5 mins by gamma counting analysis; format: ADME, organism-based; conditions: in vivo; procedure, shortened: as §1
Muscle tissue [9] = test: Biodistribution in Sprague-Dawley rat muscle at 1.48 to 2.22 MBq, iv measured at 30 mins by gamma counting analysis; format: ADME, organism-based; conditions: in vivo, 0.5 h; procedure, shortened: as §1
Blood [10] = test: Biodistribution in Sprague-Dawley rat blood at 1.48 to 2.22 MBq, iv measured at 5 mins by gamma counting analysis; format: ADME, organism-based; conditions: in vivo; procedure, shortened: as §1
Bone [11] = test: Biodistribution in Sprague-Dawley rat bone at 1.48 to 2.22 MBq, iv measured at 60 mins by gamma counting analysis; format: ADME, organism-based, Bone element; conditions: in vivo, 1 h; procedure, shortened: as §1
Caudate = test: Drug uptake in cynomolgus monkey caudate at 185 to 259 MBq, iv measured over 180 mins by micro PET image analysis; format: ADME, organism-based, Macaca fascicularis, Caudate nucleus; conditions: in vivo, 3 h
Procedure, shortened: (§3)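 Adult male cynomolgus macaques (~4–6 kg), three studies per tracer, fasted 12 h. Induction with ketamine 10 mg/kg plus glycopyrrolate 0.13 mg/kg i.m. Transmission scans of 10 min for positioning and 45 min for attenuation correction, then a 3 h dynamic microPET emission scan after venous injection of 185 - 259 MBq. ROI time-activity curves expressed as SUV (body weight and injected dose).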

Kidney [12] = test: Biodistribution in Sprague-Dawley rat kidney at 1.48 to 2.22 MBq, iv measured at 60 mins by gamma counting analysis; format: ADME, organism-based; conditions: in vivo, 1 h; procedure, shortened: as §1
Bone [13] = test: Biodistribution in Sprague-Dawley rat bone at 1.48 to 2.22 MBq, iv measured at 5 mins by gamma counting analysis; format: ADME, organism-based, Bone element; conditions: in vivo; procedure, shortened: as §1
Kidney [14] = test: Biodistribution in Sprague-Dawley rat kidney at 1.48 to 2.22 MBq, iv measured at 30 mins by gamma counting analysis; format: ADME, organism-based; conditions: in vivo, 0.5 h; procedure, shortened: as §1
Blood [15] = test: Biodistribution in Sprague-Dawley rat blood at 1.48 to 2.22 MBq, iv measured at 30 mins by gamma counting analysis; format: ADME, organism-based; conditions: in vivo, 0.5 h; procedure, shortened: as §1
Nucleic Acid [16] = test: Ratio of drug level in striatum to cortex in Sprague-Dawley rat at 1.48 to 2.22 MBq, iv measured at 5 to 30 mins by gamma counting analysis; format: ADME, organism-based; conditions: in vivo
Procedure, shortened: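 Striatum, cerebellum and cortex obtained by gross dissection from Sprague-Dawley rats (250 - 400 g, n=4 per time point) after tail-vein injection of 1.48 - 2.22 MBq under isoflurane anesthesia. Tissues weighed and gamma-counted with an injectate standard to give %ID/g; ratios taken from striatal versus non-target uptake.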

Nucleic Acid [17] = test: Ratio of drug level in striatum to temporal region in cynomolgus monkey at 185 to 259 MBq, iv measured at 40 mins by micro PET image analysis; format: ADME, organism-based, Macaca fascicularis; conditions: in vivo; procedure, shortened: as §2
Liver [18] = test: Biodistribution in Sprague-Dawley rat liver at 1.48 to 2.22 MBq, iv measured at 5 mins by gamma counting analysis; format: ADME, organism-based; conditions: in vivo; procedure, shortened: as §1
Brain [19] = test: Biodistribution in Sprague-Dawley rat brain at 1.48 to 2.22 MBq, iv measured at 5 mins by gamma counting analysis; format: ADME, organism-based; conditions: in vivo; procedure, shortened: as §1
[20] = Metabolic stability in cynomolgus monkey plasma assessed as compound remaining at 185 to 259 MBq, iv measured at 30 mins by HPLC analysis; format: ADME, organism-based, Macaca fascicularis; conditions: read-out: Stability
Procedure, shortened: (§4)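 Arterial blood (~1.5 mL) drawn at 2, 15, 30, 60 and 90 min p.i. into heparinized syringes, then centrifuged to plasma. Plasma deproteinated with 2 parts ice-cold methanol. Extract run on C-18 HPLC, MeCN/0.1 M ammonium formate pH 4.5, 0.9 mL/min, UV 254 nm. 1-min fractions over 16 min were well-counted and decay-corrected; parent percentage taken from recovered activity.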

Nucleic Acid [21] = test: Ratio of drug level in striatum to hippocampus in cynomolgus monkey at 185 to 259 MBq, iv measured at 40 mins by micro PET image analysis; format: ADME, organism-based, Macaca fascicularis; conditions: in vivo; procedure, shortened: as §2
Liver [22] = test: Biodistribution in Sprague-Dawley rat liver at 1.48 to 2.22 MBq, iv measured at 30 mins by gamma counting analysis; format: ADME, organism-based; conditions: in vivo, 0.5 h; procedure, shortened: as §1
Muscle tissue [23] = test: Biodistribution in Sprague-Dawley rat muscle at 1.48 to 2.22 MBq, iv measured at 60 mins by gamma counting analysis; format: ADME, organism-based; conditions: in vivo, 1 h; procedure, shortened: as §1
Nucleic Acid [24] = test: Ratio of drug level in striatum to cerebellum in cynomolgus monkey at 185 to 259 MBq, iv measured at 70 mins by micro PET image analysis; format: ADME, organism-based, Macaca fascicularis; conditions: in vivo; procedure, shortened: as §2
Putamen = test: Drug uptake in cynomolgus monkey putamen at 185 to 259 MBq, iv measured over 180 mins by micro PET image analysis; format: ADME, organism-based, Macaca fascicularis; conditions: in vivo, 3 h; procedure, shortened: as §3
[25] = Metabolic stability in cynomolgus monkey plasma assessed as compound remaining at 185 to 259 MBq, iv measured at 90 mins by HPLC analysis; format: ADME, organism-based, Macaca fascicularis; conditions: read-out: Stability; procedure, shortened: as §4
Nucleic Acid [26] = test: Ratio of drug level in striatum to frontal in cynomolgus monkey at 185 to 259 MBq, iv measured at 40 mins by micro PET image analysis; format: ADME, organism-based, Macaca fascicularis; conditions: in vivo; procedure, shortened: as §2
Nucleic Acid [27] = test: Ratio of drug level in striatum to midbrain region in cynomolgus monkey at 185 to 259 MBq, iv measured at 40 mins by micro PET image analysis; format: ADME, organism-based, Macaca fascicularis, Brain; conditions: in vivo; procedure, shortened: as §2
[28] = Metabolic stability in cynomolgus monkey plasma assessed as compound remaining at 185 to 259 MBq, iv measured at 15 mins by HPLC analysis; format: ADME, organism-based, Macaca fascicularis; conditions: read-out: Stability; procedure, shortened: as §4

- Drug uptake (Rattus norvegicus [1]): 0.202 % ID/g
- Drug uptake (Striatum): Active
- Drug uptake (Brain [2]): 0.149 % ID/g
- Ratio (Nucleic Acid [3]): > 5
- Drug uptake (Brain [4]): 0.129 % ID/g
- Drug uptake (Rattus norvegicus [5]): 0.119 % ID/g
- Ratio (Nucleic Acid [6]): > 3
- Ratio (Nucleic Acid [7]): > 5
- Drug uptake (Kidney [8]): 1.789 % ID/g
- Drug uptake (Muscle tissue [9]): 0.156 % ID/g
- Drug uptake (Blood [10]): 0.343 % ID/g
- Drug uptake (Bone [11]): 0.224 % ID/g
- Drug uptake (Caudate): Active
- Drug uptake (Kidney [12]): 0.841 % ID/g
- Drug uptake (Bone [13]): 0.182 % ID/g
- Drug uptake (Kidney [14]): 1.022 % ID/g
- Drug uptake (Blood [15]): 0.306 % ID/g
- Ratio (Nucleic Acid [16]): > 2
- Ratio (Nucleic Acid [17]): > 3
- Drug uptake (Liver [18]): 4.24 % ID/g
- Drug uptake (Brain [19]): 0.092 % ID/g
- remaining at 0.5 h [20]: 73%
- Ratio (Nucleic Acid [21]): > 3
- Drug uptake (Liver [22]): 3.17 % ID/g
- Drug uptake (Muscle tissue [23]): 0.134 % ID/g
- Ratio (Nucleic Acid [24]): > 5
- Drug uptake (Putamen): Active
- remaining at 1.5 h [25]: 45%
- Ratio (Nucleic Acid [26]): > 3
- Ratio (Nucleic Acid [27]): > 3
- remaining at 0.25 h [28]: 90%
SMILES: Cn1cc(-c2ccncc2)c(-c2ccc(OCc3nc4ccccc4cc3OCC[18F])cc2)n1

Reference: ChEMBL document CHEMBL3627597, “Synthesis of Fluorine-Containing Phosphodiesterase 10A (PDE10A) Inhibitors and the In Vivo Evaluation of F-18 Labeled PDE10A PET Tracers in Rodent and Nonhuman Primate” (J Med Chem, 2015)
